About 220 (0.1%) of roughly 210,000 compounds were called active.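 How the source made its calls: active means signal enhancement of 30% or more; inactive means the rest.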 The list comes from a sample in which actives are over-represented; it also holds similar structures and randomly drawn compounds.
Target: E3 ubiquitin-protein ligase Mdm2 (Homo sapiens) (UniProt Q00987)
Assay: MDM2-luciferase reporter signal enhancers, primary screen, MDM2 E3 ligase inhibitor project, cell-based, luminescence, 1536-well (AID 1230);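 further: luminescence tracks abundance of the self-degrading MDM2-luciferase fusion protein; higher signal means inhibition of MDM2 E3 ligase activity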
Conditions: cell-based MDM2 ubiquitination luciferase reporter, 2 h; at 5 µM; hits give high values; 0 = plate control, 100 = twice control, blank-subtracted
In short: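 System: stable MDM2–luciferase fusion reporter cells / Input: 2000 cells seeded into each well / Schedule: 4 h settle plus 2 h compound, 37 °C / Compound: single-point 5 µM / Buffer or medium: cells held in DMEM / Benchmarks: control and blank well means / Evaluation: percent signal gain over controls, blank-subtracted / Measured by: luciferase luminescence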

Sequence of E3 ubiquitin-protein ligase Mdm2 (Homo sapiens) (Q00987 whole entry, looked up, the tested form may be a part): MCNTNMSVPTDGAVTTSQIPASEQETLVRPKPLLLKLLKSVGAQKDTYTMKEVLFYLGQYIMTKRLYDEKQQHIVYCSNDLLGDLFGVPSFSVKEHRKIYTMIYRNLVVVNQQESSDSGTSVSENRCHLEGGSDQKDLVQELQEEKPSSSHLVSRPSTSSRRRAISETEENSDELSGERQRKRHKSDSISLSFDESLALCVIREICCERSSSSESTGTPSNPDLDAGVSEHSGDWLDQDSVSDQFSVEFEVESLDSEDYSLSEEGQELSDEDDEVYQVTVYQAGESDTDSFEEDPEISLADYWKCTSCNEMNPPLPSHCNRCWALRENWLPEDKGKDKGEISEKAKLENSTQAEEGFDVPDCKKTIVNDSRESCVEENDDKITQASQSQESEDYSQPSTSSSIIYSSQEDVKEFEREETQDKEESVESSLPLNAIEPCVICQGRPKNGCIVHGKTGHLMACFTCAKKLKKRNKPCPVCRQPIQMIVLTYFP

| Structure (SMILES) | signal enhancement |
| --- | --- |
| COc1cccc(C(=O)Oc2cc(C)[nH]c(=O)c2[N+](=O)[O-])c1 | -90.1% (inactive) |
| Cc1onc(-c2ccc(Cl)cc2)c1-c1ccnn1S(=O)(=O)c1ccc(Cl)cc1 | -0.58% (inactive) |
| O=S(=O)(c1ccccc1)N1CN(Cc2ccc(F)cc2)c2nc3ccccc3nc21 | -0.23% (inactive) |
| CCc1ccccc1N1CN(Cc2ccco2)CNC1=S | 2.19% (inactive) |
| Cn1c2ccc(F)cc2c2nnc(NN)nc21 | -2.02% (inactive) |
| Cc1ccc(Oc2nc(-c3ccccn3)nc3ccccc23)cc1 | -1.85% (inactive) |
| Cc1cc(C)cc(OCC(=O)NNC(=O)CCN2C(=O)c3ccccc3C2=O)c1 | 31.1% (active) |
| CCOC(=O)c1c(NC(=S)NC)sc2c1CCCC2 | -8.08% (inactive) |
| COc1ccc(NC(=O)/C(Cl)=C(/Cl)S(=O)Cc2ccc(C)cc2)cn1 (configuration not stated) | 72.4% (active) |
| COc1ccc(/C=N/NS(=O)(=O)c2ccc(NC(C)=O)cc2)cc1 | -14.4% (inactive) |
| CC(=O)N(OCc1ccc(OC(C)C)c(Cl)c1)C(C)=O | -12.5% (inactive) |
| Cn1nnc2cc(C(=O)NCCC3=CCCCC3)ccc21 | -41.3% (inactive) |
| Cn1c(C(=O)NCCCN2CCCCC2)cc2sccc21 | -19.5% (inactive) |
| S=C(NNC(=S)NC1CC2CCC1C2)NC1CC2C=CC1C2 (configuration not stated) | -3.28% (inactive) |
| Cc1cccc(N(C)C(=O)c2cc3c(=O)[nH]c4ccc(C)cc4c3s2)c1 | 2.91% (inactive) |
| O=C(CCS(=O)(=O)c1ccccc1Cl)Nc1ccc(S(=O)(=O)Nc2ncccn2)cc1 | -14.3% (inactive) |
| COCCNc1nc(-c2ccccc2)nc2c1oc1ccccc12 | -11.4% (inactive) |
| COc1ccc2c(CC(=O)OCC(=O)NC(N)=O)coc2c1 | 0.56% (inactive) |
| C/C(=N/Nc1nc(-c2ccccc2)c(CC(=O)O)s1)c1ccccc1 | -20.1% (inactive) |
| Cc1ccc2c(c1)nnc1nnc(SCC(=O)O)n12 | 0.72% (inactive) |
| Cc1noc(C)c1COC(=O)COc1ccc(-c2ccccc2)cc1 | -6.72% (inactive) |

| Structure (SMILES) | signal enhancement |
| --- | --- |
| COc1cc(NC(=O)c2ccc(CNc3c(N4CCCC4)c(=O)c3=O)cc2)cc(OC)c1OC | -5.93% (inactive) |
| O=C(O)C#Cc1cccc2ccccc12 | -21.3% (inactive) |
| COc1cccc(C2Nc3cccc4cccc(c34)N2)c1 | -2.34% (inactive) |
| CNC(=O)c1csc(Cc2c(Cl)sc3ccc(Cl)cc23)n1 | -3.68% (inactive) |
| Cn1cnc([N+](=O)[O-])c1Sc1n[nH]c(N)n1 | -5.56% (inactive) |
| O=S(=O)(c1ccc(NC(=S)NN=C(C2CC2)C2CC2)cc1)N1CCOCC1 | -6.04% (inactive) |
| O=C1N=C(N2CCc3ccccc3C2)S/C1=C\c1ccc(O)cc1 | -10.4% (inactive) |
| CCCCNC(=O)OCCSCCS(=O)(=O)c1ccc(Cl)cc1 | -11.5% (inactive) |
| Cc1cc(SCC(=O)c2ccccc2)nc(SCC(=O)c2ccccc2)n1 | -22.4% (inactive) |
| COc1ccc(NC(=O)C2=C(C)NC(=O)NC2c2ccccc2[N+](=O)[O-])cc1 (configuration not stated) | -9.62% (inactive) |
| Cc1cc(OC(=O)c2ccccc2)c([N+](=O)[O-])c(=O)[nH]1 | 39.8% (active) |
| Cc1nc(SCC(=O)c2ccccc2)c([N+](=O)[O-])[nH]1 | -9.82% (inactive) |
| CCOC(=O)CN(C(=O)COc1nc(C)cc(C)c1C#N)c1ccc(Cl)cc1 | -12.8% (inactive) |
| Cc1cc([N+](=O)[O-])nn1Cc1ccc(F)cc1 | -10.9% (inactive) |
| CCOC(=O)CNC(=O)CSc1nnnn1-c1cc(C)ccc1C | 16.5% (inactive) |
| COc1cc(C=O)ccc1Oc1nnnn1-c1ccccc1 | -12.6% (inactive) |
| O=C(C[n+]1cc(-c2ccc(Cl)c(Cl)c2)n2c1CCC2)c1cccs1 | -2.63% (inactive) |
| O=C(NC(=S)Nc1cccc2c(O)cccc12)c1cccc(Br)c1 | -0.26% (inactive) |
| CCOC(=O)C1CCN(C(=O)Nc2ccc(C)c(Cl)c2)CC1 | -11.1% (inactive) |
| Cc1cccc(C)c1Nc1c(-c2ccccc2O)nc2ncccn12 | -18.4% (inactive) |
| COC(=O)/C=C(\Oc1ccccc1)C1(O)CCCCC1 | -12% (inactive) |

| Structure (SMILES) | signal enhancement |
| --- | --- |
| CCN(CCO)C(=S)Nc1cc(C(=O)OC)ccc1C(=O)OC | 3.69% (inactive) |
| Cc1nc(-c2ccccc2)sc1-c1nnc(C2CC2)o1 | -9.04% (inactive) |
| Cc1nnc(C)c2c(C)n(N)c(C)c12 | -11.1% (inactive) |
| OC(c1nnc(-c2ccccc2)o1)c1cccs1 (configuration not stated) | 31.9% (active) |
| Cc1ccc2c(C)c(C(=O)N3CCC(N4CCC(C(=O)NC5CC5)CC4)CC3)oc2c1 | -9.89% (inactive) |
| O=C(CSc1nnnn1-c1ccc(O)cc1)c1ccc(F)cc1 | -12.1% (inactive) |
| N/C(=N\OC(=O)Nc1ccccc1)c1ccno1 | -4.12% (inactive) |
| O=C(NCCCN1CCN(c2ccccc2F)CC1)C1CCC(=O)N1C1CCCCC1 (configuration not stated) | -15.4% (inactive) |
| COc1ccc(/C=C/C(=O)Nc2cccnc2)cc1OC | -3.38% (inactive) |
| CN(c1ccc(C(=O)NCCC2=CCCCC2)cc1)S(C)(=O)=O | -36.2% (inactive) |
| O=C(NNC(=S)Nc1ccc(F)cc1)[C@H]1C[C@@H]1c1ccccc1 | -1.61% (inactive) |
| CCNc1nc(NCC)nc(N/N=C/c2ccc(O)c(OC)c2)n1 | -10% (inactive) |
| Cc1nc(SCc2ccc(F)cc2)c([N+](=O)[O-])[nH]1 | 30.6% (active) |
| Clc1ccc(C[n+]2cc(-c3ccccc3)n3c2CCC3)cc1 | -18.4% (inactive) |
| CNC(=S)NNC(=O)c1oc2nc(-c3ccccc3)cc(-c3ccco3)c2c1N | -16.3% (inactive) |
| CS(=O)(=O)c1ccc2nnn(OCC(=O)Nc3cccc(C#N)c3)c2c1 | -16.9% (inactive) |
| O=c1cc(CCl)nc2scc(-c3ccccc3)n12 | -0.33% (inactive) |
| CNC(=O)C(NC(=O)c1ccccc1)=C(C)C | -12.3% (inactive) |
| OCC1(Cc2ccccc2C(F)(F)F)CCN(Cc2ccncc2)CC1 | -8.35% (inactive) |
| CCS(=O)(=O)Nc1cc(C(=O)OC)ccc1C(=O)OC | -8.23% (inactive) |

Reference: PubChem BioAssay AID1230 (PCMD, 2008)
